According to ChEMBL document CHEMBL1165925, “Identification of new non-carboxylic acid containing inhibitors of aldose reductase” (Bioorg Med Chem, 2010):

molecular target: Aldo-keto reductase family 1 member B1 (Bos taurus, UniProt P16116); experiment: Inhibition of bovine lens aldose reductase
How it was run: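 Enzyme purified from bovine lens by DE-52 ion exchange then Matrex Orange A affinity chromatography (0.93 U/mg) and kept at 4 °C in 10 mM sodium phosphate pH 7.0 with 2 mM DTT. At least five inhibitor concentrations (20–80% inhibition), each tested at least in triplicate. IC50 from one-site competition nonlinear fit; 95% CL.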

| Structure (SMILES) | IC50 |
| --- | --- |
| O=C1S/C(=C\c2ccc(O)cc2)C(=O)N1CC(=O)C(F)(F)F | 3 µM |
| O=C1S/C(=C\c2ccc(OCc3ccccc3)cc2)C(=O)N1CC(=O)C(F)(F)F | > 9 µM |
| O=C1S/C(=C\c2ccc(Oc3ccccc3)cc2)C(=O)N1CC(O)(O)C(F)(F)F | 8.3 µM |
| COc1cccc(/C=C2\SC(=O)N(CC(=O)C(F)(F)F)C2=O)c1 | 23.3 µM |
| O=C1S/C(=C\c2ccc(O)cc2)C(=O)N1CC(O)(O)C(F)(F)F | 3 µM |
| O=C1S/C(=C\c2cccc(O)c2)C(=O)N1CC(O)(O)C(F)(F)F | 12.3 µM |

The remaining lines, values ahead:

| IC50 | Structure (SMILES) |
| --- | --- |
| 12.3 µM | O=C1S/C(=C\c2cccc(O)c2)C(=O)N1CC(=O)C(F)(F)F |
| 8.3 µM | O=C1S/C(=C\c2ccc(Oc3ccccc3)cc2)C(=O)N1CC(=O)C(F)(F)F |
| > 9 µM | O=C1S/C(=C\c2ccc(OCc3ccccc3)cc2)C(=O)N1CC(O)(O)C(F)(F)F |
| 23.3 µM | COc1cccc(/C=C2\SC(=O)N(CC(O)(O)C(F)(F)F)C2=O)c1 |
| 17.4 µM | COc1ccc(/C=C2\SC(=O)N(CC(O)(O)C(F)(F)F)C2=O)cc1 |
| 17.4 µM | COc1ccc(/C=C2\SC(=O)N(CC(=O)C(F)(F)F)C2=O)cc1 |

molecular target: Aldo-keto reductase family 1 member B1 (Bos taurus) (UniProt P16116); experiment: Inhibition of bovine lens aldose reductase at 25 uM
How it was run: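 Bovine lens enzyme was purified by DE-52 and Matrex Orange A chromatography. Assay used glyceraldehyde as substrate in 0.25 M sodium phosphate pH 6.8, with 0.38 M ammonium sulfate, 0.11 mM NADPH and 0.5 mM EDTA. Inhibitor was added in DMSO, final 1% v/v. Read-out is NADPH oxidation, given as percent inhibition at a single concentration.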

| Structure (SMILES) | inhibition |
| --- | --- |
| O=C1S/C(=C\c2cccc3ccccc23)C(=O)N1CC(=O)C(F)(F)F | 52% |
| O=C1S/C(=C\c2cccc(Oc3ccccc3)c2)C(=O)N1CC(=O)C(F)(F)F | 64% |
| O=C1S/C(=C\c2ccc(-c3ccccc3)cc2)C(=O)N1CC(O)(O)C(F)(F)F | 45% |
| O=C1S/C(=C\c2ccc(-c3ccccc3)cc2)C(=O)N1CC(=O)C(F)(F)F | 45% |
| O=C1S/C(=C\c2ccc3ccccc3c2)C(=O)N1CC(=O)C(F)(F)F | 59% |

Further lines, results first:

| inhibition | Structure (SMILES) |
| --- | --- |
| 59% | O=C1S/C(=C\c2ccc3ccccc3c2)C(=O)N1CC(O)(O)C(F)(F)F |
| 52% | O=C1S/C(=C\c2cccc3ccccc23)C(=O)N1CC(O)(O)C(F)(F)F |
| 64% | O=C1S/C(=C\c2cccc(Oc3ccccc3)c2)C(=O)N1CC(O)(O)C(F)(F)F |
